In ChEMBL document CHEMBL1240424, “Design and synthesis of potent inhibitors of beta-ketoacyl-acyl carrier protein synthase III (FabH) as potential antibacterial agents” (Eur J Med Chem, 2010):

Tests used:
Escherichia coli = assay: Antibacterial activity against Escherichia coli after 24 hrs by MTT assay; type: functional
Summary of the method: (§1)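 Broth microdilution in Mueller–Hinton medium. Compounds from a 100 μg/mL DMSO stock were serially diluted, and inoculum was about 10⁵ cfu/mL. Plates were incubated 24 h at 37 °C and MIC was read visually. MTT (2 mg/mL in PBS pH 7.4) was then added for 4–5 h at room temperature, dye extracted with acidified isopropanol for 12 h, and OD read at 550 nm.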

Pseudomonas fluorescens = assay: Antibacterial activity against Pseudomonas fluorescens after 24 hrs by MTT assay; type: functional; summary of the method: as §1
Bacillus subtilis = assay: Antibacterial activity against Bacillus subtilis after 24 hrs by MTT assay; type: functional; summary of the method: as §1
Staphylococcus aureus = assay: Antibacterial activity against Staphylococcus aureus after 24 hrs by MTT assay; type: functional; summary of the method: as §1
[1] = Inhibition of Escherichia coli N-terminal His-tagged FabH expressed in Escherichia coli BL21(DE3) after 25 mins
Summary of the method: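 His-tagged E. coli FabH was Ni-NTA purified. Reaction: 1 nM FabH, 2.5 μM holo-ACP, 20 mM sodium phosphate pH 7.0, 0.5 mM DTT, 0.25 mM MgCl₂. Started with 25 μM acetyl-CoA plus [³H]acetyl-CoA and run 25 min. Stopped with cold 50% TCA, pellet washed and dissolved in NaOH, ³H counted by scintillation. Inhibitors added from DMSO, final ≤2% DMSO, to give IC50.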

| Structure (SMILES) | Activity (Escherichia coli) [µg/mL] | Activity (Pseudomonas fluorescens) [µg/mL] | Activity (Bacillus subtilis) [µg/mL] | Activity (Staphylococcus aureus) [µg/mL] | IC50 [1] [µM] |
| --- | --- | --- | --- | --- | --- |
| CN(C)CCC/N=C/c1cc(F)ccc1O | >100 | >100 | >100 | >100 |  |
| Oc1ccc(F)cc1/C=N/c1ccccn1 | 50 | 100 | >100 | 100 |  |
| CC(C)c1ccc(/N=C/c2cc(F)ccc2O)cc1 | >100 | 100 | >100 | >100 |  |
| CCN(CC)CCC/N=C/c1cc(F)ccc1O | >100 | >100 | >100 | >100 |  |
| Oc1ccc(F)cc1/C=N/c1ccccc1F | 6.25 | 6.25 | 12.5 | 6.25 | 8.6 |
| Oc1ccc(F)cc1/C=N/c1ccc(Br)cc1 | 25 | 25 | 50 | 50 |  |
| Oc1ccc(/N=C/c2cc(F)ccc2O)cc1 | >100 | >100 | >100 | >100 |  |
| Oc1ccc(F)cc1/C=N/c1ccc(F)cc1 | 12.5 | 12.5 | 25 | 12.5 | 28.6 |
| Oc1ccc(F)cc1/C=N/CCN1CCOCC1 | 25 | 25 | 50 | 50 |  |
| Oc1ccc(F)cc1/C=N/C1CCCC1 | 12.5 | 12.5 | 25 | 25 | 18.4 |
| Oc1ccc(CC/N=C/c2cc(F)ccc2O)cc1 | 1.56 | 3.13 | 6.25 | 1.56 | 2.7 |
| Oc1ccc(F)cc1/C=N/c1ccccc1Cl | 6.25 | 12.5 | 12.5 | 12.5 | 11.7 |
| Oc1ccc(F)cc1/C=N/CCN1CCNCC1 | 12.5 | 25 | 50 | 25 | 48.5 |
| NC[C@H]1O[C@H](O[C@H]2[C@H](O)[C@@H](O[C@H]3O[C@H](CO)[C@@H](O)[C@H](N)[C@H]3O)[C@H](N)C[C@@H]2N)[C@H](O)[C@@H](O)[C@@H]1O [KANAMYCIN] | 3.13 | 3.13 | 1.56 | 1.56 |  |
| Oc1ccc(F)cc1/C=N/C1CCN(Cc2ccccc2)CC1 | >100 | >100 | >100 | >100 |  |
| Oc1ccc(F)cc1/C=N/CC1CCCCC1 | 6.25 | 6.25 | 12.5 | 25 | 6.8 |
| Oc1ccc(F)cc1/C=N/C1CCCCC1 | 6.25 | 12.5 | 25 | 12.5 | 7.4 |
| Oc1ccc(F)cc1/C=N/c1ccc(Cl)cc1 | 12.5 | 25 | 50 | 25 | 42.5 |
| Oc1ccc(F)cc1/C=N/CCCN1CCOCC1 | >100 | >100 | >100 | >100 |  |
| O=[N+]([O-])c1ccc(/N=C/c2cc(F)ccc2O)cc1 | >100 | >100 | >100 | >100 |  |
| Cc1ccc(/N=C/c2cc(F)ccc2O)cc1 | 50 | 50 | >100 | 100 |  |
